From ChEMBL document CHEMBL2016487, “Pyrazolopyrimidines as dual Akt/p70S6K inhibitors” (Bioorg Med Chem Lett, 2012)

Tests used:
[1] = Drug metabolism in mouse liver microsomes at 15 uM after 30 mins; format: ADME, Microsome; conditions: read-out: Drug metabolism
Procedure, shortened: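 Mouse liver microsomes at 0.5 mg/mL, incubated 30 min with compound at 15 µM; value reported as % conversion.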

[2] = molecular target: T1, RAC-alpha serine/threonine-protein kinase (Homo sapiens, UniProt P31749); assay: Inhibition of AKT1-mediated GSK3beta phosphorylation in human PC3 cells after 3 hrs by chemiluminescence assay; format: cell-based, PC-3
Procedure, shortened: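 PC-3 cells seeded at 7.5 × 10³ cells/well, grown 24 h, then serum-starved 24 h. Compound treatment 3 h in triplicate (0.2% DMSO final), followed by 100 ng/ml IGF1 for 30 min. Fixed and processed as a cell ELISA using anti-phospho-GSK3β (S9) and anti-total-GSK3β antibodies, chemiluminescent read-out.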

[3] = molecular target: T2, Ribosomal protein S6 kinase beta-1 (Homo sapiens, UniProt P23443); assay: Inhibition of p70S6K-mediated ribosomal protein S6 phosphorylation in human PC3 cells after 3 hrs by chemiluminescence assay; format: cell-based, PC-3
Procedure, shortened: (§1)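 A549 or PC-3 cells seeded at 7.5 × 10³ cells/well in DMEM with heat-inactivated 10% FBS, 1% penicillin–streptomycin, 1% non-essential amino acids, grown 48 h at 37 °C, 5% CO₂. Treated 3 h with compound at 1.2–300 nM, triplicate, 0.2% DMSO final. Fixed in 4% formaldehyde, blocked, probed with anti-phospho-S6 (Ser240/244) and anti-total-S6 overnight at 4 °C, chemiluminescent read-out.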

[4] = molecular target: T1, RAC-alpha serine/threonine-protein kinase; assay: Inhibition of AKT1 after 3 hrs by luciferase based chemiluminescence assay
[5] = molecular target: T2, Ribosomal protein S6 kinase beta-1; assay: Inhibition of p70S6K-mediated ribosomal protein S6 phosphorylation in human A549 cells after 3 hrs by chemiluminescence assay; format: cell-based; procedure, shortened: as §1
[6] = molecular target: T2, Ribosomal protein S6 kinase beta-1; assay: Inhibition of p70S6K after 3 hrs by luciferase based chemiluminescence assay
PC-3 = assay: Anticancer activity against human PC3 prostate tumor cell xenografted model at 100 mg/kg, po qd for 15 days; format: functional; conditions: PC-3, 360 h, read-out: TGI
[7] = Half life in rat at 5 mg/kg, po; format: ADME, organism-based; design: dose 5 mg/kg, route oral; conditions: in vivo
Rattus norvegicus [8] = assay: Dose normalized AUC in rat at 5 mg/kg, po; format: ADME, organism-based; design: dose 5 mg/kg, route oral; conditions: in vivo
[9] = Cmax in rat at 5 mg/kg, po; format: ADME, organism-based; design: dose 5 mg/kg, route oral; conditions: in vivo
[10] = Plasma concentration in mouse at 100 mg/kg after 1 hr; format: ADME, organism-based; design: dose 100 mg/kg
Procedure, shortened: (§2)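 Mouse plasma levels measured 1 and 4 h after a 100 mg/kg dose.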

Rattus norvegicus [11] = assay: Dose normalized AUC in rat at 5 mg/kg, iv; format: ADME, organism-based; design: dose 5 mg/kg, route intravenous; conditions: in vivo
[12] = Volume of distribution in rat at 5 mg/kg; format: ADME, organism-based; design: dose 5 mg/kg; conditions: in vivo
[13] = Half life in rat at 5 mg/kg, iv; format: ADME, organism-based; design: dose 5 mg/kg, route intravenous; conditions: in vivo
[14] = Cmax in rat at 5 mg/kg, iv; format: ADME, organism-based; design: dose 5 mg/kg, route intravenous; conditions: in vivo
[15] = Clearance in rat at 5 mg/kg; format: ADME, organism-based; design: dose 5 mg/kg; conditions: in vivo
[16] = Plasma concentration in mouse at 100 mg/kg after 4 hrs; format: ADME, organism-based; design: dose 100 mg/kg; procedure, shortened: as §2
[17] = Oral bioavailability in rat at 5 mg/kg; format: ADME, organism-based; conditions: in vivo

T1 sequence (P31749 whole entry): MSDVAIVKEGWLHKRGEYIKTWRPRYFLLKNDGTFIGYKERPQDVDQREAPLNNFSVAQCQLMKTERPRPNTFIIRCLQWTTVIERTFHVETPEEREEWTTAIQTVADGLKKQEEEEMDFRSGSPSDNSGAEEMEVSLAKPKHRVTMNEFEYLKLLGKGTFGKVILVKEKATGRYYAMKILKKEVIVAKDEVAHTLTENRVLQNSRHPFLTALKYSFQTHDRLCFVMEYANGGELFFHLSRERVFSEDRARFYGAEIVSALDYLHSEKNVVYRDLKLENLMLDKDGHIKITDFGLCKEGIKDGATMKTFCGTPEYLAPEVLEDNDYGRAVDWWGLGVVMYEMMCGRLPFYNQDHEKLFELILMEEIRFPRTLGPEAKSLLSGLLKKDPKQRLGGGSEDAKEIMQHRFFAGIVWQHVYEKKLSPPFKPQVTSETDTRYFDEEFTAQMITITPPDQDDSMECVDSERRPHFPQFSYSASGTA
T2 sequence (P23443 whole entry): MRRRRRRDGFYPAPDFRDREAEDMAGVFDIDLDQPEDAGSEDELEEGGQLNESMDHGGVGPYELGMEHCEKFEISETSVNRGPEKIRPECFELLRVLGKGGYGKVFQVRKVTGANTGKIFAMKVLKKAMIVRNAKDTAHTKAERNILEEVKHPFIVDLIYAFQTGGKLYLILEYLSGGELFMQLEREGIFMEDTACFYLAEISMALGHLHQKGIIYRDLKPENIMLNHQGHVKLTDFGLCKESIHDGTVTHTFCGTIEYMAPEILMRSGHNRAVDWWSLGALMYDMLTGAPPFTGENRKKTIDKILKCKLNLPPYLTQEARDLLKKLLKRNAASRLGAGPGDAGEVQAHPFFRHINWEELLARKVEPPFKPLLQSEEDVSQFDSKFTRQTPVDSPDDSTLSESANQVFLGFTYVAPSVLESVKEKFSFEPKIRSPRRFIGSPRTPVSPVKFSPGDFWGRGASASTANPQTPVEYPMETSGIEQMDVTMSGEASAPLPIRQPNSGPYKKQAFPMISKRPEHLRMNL

Compound	metabolised at 0.5 h, 15 µM [1] [%]	IC50 [2] [nM]	IC50 [3] [nM]	IC50 [4] [nM]	IC50 [5] [nM]	IC50 [6] [nM]	half-life [7] [h]	AUC/dose (Rattus norvegicus [8]) [µM·kg·h/mg]	Cmax [9] [nM]	concentration at 1 h [10] [nM]	AUC/dose (Rattus norvegicus [11]) [µM·kg·h/mg]	Vd [12] [L/kg]	half-life [13] [h]	Cmax [14] [nM]	clearance [15] [mL/min/kg]	concentration at 4 h [16] [nM]	bioavailability [17] [%]	inhibition in vivo at 100 mg/kg (PC-3) [%]
CCc1n[nH]c2ncnc(N3CCN(c4cc(Cl)cc(NCCN(C)C)c4C)CC3)c12	29	9030	211		45	2												49
Cc1c(NCCN(C)C)cc(Cl)cc1N1CCN(c2ncnc3[nH]nc(Br)c23)CC1	50	4280	141		43	2												

Continued, in another order:

metabolised at 0.5 h, 15 µM [1] [%]	IC50 [2] [nM]	IC50 [3] [nM]	IC50 [4] [nM]	IC50 [5] [nM]	IC50 [6] [nM]	half-life [7] [h]	AUC/dose (Rattus norvegicus [8]) [µM·kg·h/mg]	Cmax [9] [nM]	concentration at 1 h [10] [nM]	AUC/dose (Rattus norvegicus [11]) [µM·kg·h/mg]	Vd [12] [L/kg]	half-life [13] [h]	Cmax [14] [nM]	clearance [15] [mL/min/kg]	concentration at 4 h [16] [nM]	bioavailability [17] [%]	Compound	inhibition in vivo at 100 mg/kg (PC-3) [%]
18	3590	832	434	80	3												CCc1n[nH]c2ncnc(N3CCN(c4cc(Cl)cc(NCCN5CCCC5)c4C)CC3)c12	
19	1270	446	42	94	2												Cc1c(NCCN2CCCC2)cc(Cl)cc1N1CCN(c2ncnc3[nH]nc(Br)c23)CC1	
	9070		56	197	2												CCOc1cc(NCCN2CCCC2)c(C)c(N2CCN(c3ncnc4[nH]nc(Br)c34)CC2)c1	
	700	214	9	37	1	1.7	0.05	70	1200	0.35	14.7	2.5	1150	79.5	1300	13	Cc1c(NCCN2CCCC2)cc(OCC(C)C)cc1N1CCN(c2ncnc3[nH]nc(Br)c23)CC1	
